Assay results published in ChEMBL document CHEMBL1124196, “Etodolac, a novel antiinflammatory agent. The syntheses and biological evaluation of its metabolites” (J Med Chem, 1988).
pIC50: −log10 of the molar value.

Assays:
[1] = test system: Rattus norvegicus; experiment: Evaluated for the inhibition of adjuvant-induced hind paw edema in rats at 25 mg/kg dose; assay type: functional
Procedure, shortened: (§1)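 Male Sprague-Dawley rats (180-200 g), groups of 10; 0.1 mL Freund's complete adjuvant (0.5 mg killed, dried Mycobacterium butyricum in mineral oil) intradermally into left hindpaw. Compound or vehicle (0.5% Tween 80 in water) by gastric lavage just before FCA (day 0) and at 24 and 48 h. Paw volume by plethysmometer before FCA and on day 3; % inhibition of mean edema versus control.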

[2] = Evaluated in vitro for its ability to inhibit prostaglandin E2 production in cultured chondrocyte cells at 25 mg/kg dose; assay type: functional, organism-based; settings: Rattus norvegicus
[3] = Evaluated in vitro for its ability to inhibit prostaglandin E2 production in cultured chondrocyte cells at 12 mg/kg dose; assay type: functional, organism-based; settings: Rattus norvegicus
[4] = test system: Rattus norvegicus; experiment: Evaluated for the inhibition of adjuvant-induced hind paw edema in rats at 12 mg/kg dose; assay type: functional; procedure, shortened: as §1

Row | Compound | inhibition in vivo at 25 mg/kg [1] [%] | pIC50 [2] | pIC50 [3] | inhibition in vivo at 12 mg/kg [4] [%]
1 | CCc1cccc2c3c([nH]c12)C(CC)(CC(=O)O)OCC3=O (stereo not drawn) | 21 | 6.73 |  | 
2 | CCc1cccc2c3c(n(C)c12)C(CC)(CC(=O)O)OCC3 (stereo not drawn) | 11 | 4.60 |  | 
3 | CCc1cccc2c3c([nH]c12)C(CC)(CC(=O)O)OCC3NC(N)=O (stereo not drawn) [4-UREIDOETODOLAC] |  | < 4.00 |  | 
4 | CCc1cc(O)cc2c3c([nH]c12)C(CC)(CC(=O)O)OCC3 (stereo not drawn) [6-HYDROXYETODOLAC] | 10 | 5.19 |  | 
5 | CCc1c(O)ccc2c3c([nH]c12)C(CC)(CC(=O)O)OCC3 (stereo not drawn) [7-HYDROXYETODOLAC] |  |  | 4.30 | 8
6 | CCC1(CC(=O)O)OCCc2c1[nH]c1c(C(C)O)cccc21 (stereo not drawn) [8-(1-HYDROXYETHYL)ETODOLAC] | 14 | 5.70 |  | 
7 | CCc1cccc2c3c([nH]c12)C(CC)(CC(=O)O)OCC3 (stereo not drawn) [ETODOLAC] | 65 | 7.60 |  | 
